Measured values taken from ChEMBL document CHEMBL2380284, “X-ray crystal structures of the Escherichia coli RNA polymerase in complex with benzoxazinorifamycins” (J Med Chem, 2013).

What was measured:
[1] = target: DNA-directed RNA polymerase subunit beta (Escherichia coli O127:H6 (strain E2348/69 / EPEC), UniProt B7UPE2, H526Y); assay: Inhibition of rifamycin-resistant Escherichia coli RNA polymerase H526Y mutant after 10 mins by rolling circle transcription assay in presence of DNA nanocircle template NC45
[2] = target: DNA-directed RNA polymerase subunit beta (Escherichia coli O127:H6 (strain E2348/69 / EPEC), UniProt B7UPE2, D516V); assay: Inhibition of rifamycin-resistant Escherichia coli RNA polymerase D516V mutant after 10 mins by rolling circle transcription assay in presence of DNA nanocircle template NC45
[3] = Inhibition of wild type Escherichia coli RNA polymerase after 10 mins by rolling circle transcription assay in presence of DNA nanocircle template NC45
In short: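 Wild-type core enzyme (10 nM final), Ni-NTA purified, with compound at 1.56-100 or 3.12-200 nM, held 10 min at 37 °C in Tris-HCl pH 8.0 buffer with KCl, MgCl2, Triton X-100, DTT and RNase inhibitor. Transcription on 80 nM NC45 circle was started with NTPs (500 µM each). Each compound run in duplicate; IC50 by nonlinear four-parameter logistic regression.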

[4] = Inhibition of wild type Mycobacterium tuberculosis RNA polymerase after 10 mins by rolling circle transcription assay in presence of DNA nanocircle template NC45

DNA-directed RNA polymerase subunit beta (Escherichia coli O127:H6 (strain E2348/69 / EPEC), UniProt B7UPE2, D516V), sequence (B7UPE2 whole entry D516V): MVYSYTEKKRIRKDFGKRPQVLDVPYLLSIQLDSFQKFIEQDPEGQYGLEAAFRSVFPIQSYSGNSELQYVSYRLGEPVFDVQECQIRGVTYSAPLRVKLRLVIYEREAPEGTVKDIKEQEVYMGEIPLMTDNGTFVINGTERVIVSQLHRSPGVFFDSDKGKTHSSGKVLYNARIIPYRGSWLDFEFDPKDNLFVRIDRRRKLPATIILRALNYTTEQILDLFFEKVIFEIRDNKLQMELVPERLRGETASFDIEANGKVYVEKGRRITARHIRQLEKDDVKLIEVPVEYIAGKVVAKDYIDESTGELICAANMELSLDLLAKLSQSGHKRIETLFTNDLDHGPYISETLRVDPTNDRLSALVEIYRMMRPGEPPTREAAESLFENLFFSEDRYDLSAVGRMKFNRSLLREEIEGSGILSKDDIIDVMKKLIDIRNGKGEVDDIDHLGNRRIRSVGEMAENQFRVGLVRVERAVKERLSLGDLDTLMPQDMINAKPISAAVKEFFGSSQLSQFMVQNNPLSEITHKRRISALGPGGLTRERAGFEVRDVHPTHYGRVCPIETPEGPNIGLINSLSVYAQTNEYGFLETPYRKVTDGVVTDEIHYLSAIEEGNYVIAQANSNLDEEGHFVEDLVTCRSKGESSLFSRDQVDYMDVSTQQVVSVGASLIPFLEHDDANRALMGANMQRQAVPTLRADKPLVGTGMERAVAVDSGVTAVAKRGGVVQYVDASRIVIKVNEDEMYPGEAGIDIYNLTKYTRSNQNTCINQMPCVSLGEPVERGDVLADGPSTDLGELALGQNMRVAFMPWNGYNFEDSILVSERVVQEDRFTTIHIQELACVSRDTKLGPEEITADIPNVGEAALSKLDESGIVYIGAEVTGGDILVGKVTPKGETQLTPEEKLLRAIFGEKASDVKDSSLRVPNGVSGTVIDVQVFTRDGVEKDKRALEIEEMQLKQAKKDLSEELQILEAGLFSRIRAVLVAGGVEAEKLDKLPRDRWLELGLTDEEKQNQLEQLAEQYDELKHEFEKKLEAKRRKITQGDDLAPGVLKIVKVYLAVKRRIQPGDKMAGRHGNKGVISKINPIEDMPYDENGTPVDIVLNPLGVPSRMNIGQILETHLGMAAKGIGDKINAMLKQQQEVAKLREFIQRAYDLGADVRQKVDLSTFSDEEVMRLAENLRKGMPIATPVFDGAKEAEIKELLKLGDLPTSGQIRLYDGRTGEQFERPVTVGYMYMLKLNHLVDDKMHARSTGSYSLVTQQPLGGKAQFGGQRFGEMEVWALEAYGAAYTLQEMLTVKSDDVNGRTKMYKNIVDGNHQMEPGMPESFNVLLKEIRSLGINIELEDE
DNA-directed RNA polymerase subunit beta (Escherichia coli O127:H6 (strain E2348/69 / EPEC), UniProt B7UPE2, H526Y), sequence (B7UPE2 whole entry H526Y): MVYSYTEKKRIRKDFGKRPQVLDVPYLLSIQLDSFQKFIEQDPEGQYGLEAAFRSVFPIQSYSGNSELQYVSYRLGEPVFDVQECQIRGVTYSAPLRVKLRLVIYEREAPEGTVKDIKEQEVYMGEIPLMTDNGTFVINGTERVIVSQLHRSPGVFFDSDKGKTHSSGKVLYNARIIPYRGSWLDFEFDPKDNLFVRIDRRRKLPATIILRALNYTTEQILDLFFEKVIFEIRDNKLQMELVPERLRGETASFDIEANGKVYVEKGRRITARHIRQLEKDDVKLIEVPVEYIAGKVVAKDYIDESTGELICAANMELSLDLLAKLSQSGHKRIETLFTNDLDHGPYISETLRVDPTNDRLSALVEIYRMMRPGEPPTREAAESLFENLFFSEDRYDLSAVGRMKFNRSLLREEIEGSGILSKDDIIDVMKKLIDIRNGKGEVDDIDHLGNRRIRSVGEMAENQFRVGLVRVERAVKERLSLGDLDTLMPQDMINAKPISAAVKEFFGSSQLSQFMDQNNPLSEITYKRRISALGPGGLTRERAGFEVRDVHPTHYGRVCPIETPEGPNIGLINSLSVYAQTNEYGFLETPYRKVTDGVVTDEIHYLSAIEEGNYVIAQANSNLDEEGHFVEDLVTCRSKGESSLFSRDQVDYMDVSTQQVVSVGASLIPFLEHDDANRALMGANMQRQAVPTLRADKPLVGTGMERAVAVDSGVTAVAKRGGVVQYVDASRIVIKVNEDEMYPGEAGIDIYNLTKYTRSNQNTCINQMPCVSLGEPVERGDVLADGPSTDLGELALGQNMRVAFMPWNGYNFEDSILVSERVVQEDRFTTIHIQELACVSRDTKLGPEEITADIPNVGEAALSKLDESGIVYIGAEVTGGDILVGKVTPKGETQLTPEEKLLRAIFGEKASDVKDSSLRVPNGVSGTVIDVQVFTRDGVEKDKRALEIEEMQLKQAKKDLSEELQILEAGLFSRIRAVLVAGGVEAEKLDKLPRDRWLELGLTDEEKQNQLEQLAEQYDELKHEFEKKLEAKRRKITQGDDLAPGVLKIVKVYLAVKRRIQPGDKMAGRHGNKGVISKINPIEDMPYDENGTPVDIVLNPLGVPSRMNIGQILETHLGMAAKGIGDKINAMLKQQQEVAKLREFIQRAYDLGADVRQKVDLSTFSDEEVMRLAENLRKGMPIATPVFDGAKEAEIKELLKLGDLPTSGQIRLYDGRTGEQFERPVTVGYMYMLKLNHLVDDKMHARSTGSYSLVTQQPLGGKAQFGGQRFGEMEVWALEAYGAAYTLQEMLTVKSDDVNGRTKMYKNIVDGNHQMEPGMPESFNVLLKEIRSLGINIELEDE

SMILES: CO[C@H]1/C=C/O[C@@]2(C)Oc3c(C)c(O)c4c(=O)c(c5oc6cc(N7CCN(CC(C)C)CC7)cc(O)c6nc-5c4c3C2=O)NC(=O)/C(C)=C\C=C\[C@H](C)[C@H](O)[C@@H](C)[C@@H](O)[C@@H](C)[C@H](OC(C)=O)[C@@H]1C [RIFALAZIL]
- IC50 [1]: 299 µM
- IC50 [2]: 204 µM
- IC50 [3]: < 0.01 µM

SMILES: CO[C@H]1/C=C/O[C@@]2(C)Oc3c(C)c(O)c4c(=O)c(c5oc6cccc(OCCCCN7CCN(CCn8ccnc8)CC7)c6nc-5c4c3C2=O)NC(=O)/C(C)=C\C=C\[C@H](C)[C@H](O)[C@@H](C)[C@@H](O)[C@@H](C)[C@H](OC(C)=O)[C@@H]1C
- IC50 [1]: ≥ 2000 µM
- IC50 [2]: 2 µM
- IC50 [3]: 0.024 µM

SMILES: CCN(CC)CCOc1cccc2oc3c4c(=O)c5c(O)c(C)c6c(c5c-3nc12)C(=O)[C@@](C)(O/C=C/[C@H](OC)[C@@H](C)[C@@H](OC(C)=O)[C@H](C)[C@H](O)[C@H](C)[C@@H](O)[C@@H](C)/C=C/C=C(/C)C(=O)N4)O6
- IC50 [1]: 1150 µM
- IC50 [2]: 35 µM
- IC50 [3]: 0.057 µM

SMILES: CO[C@H]1/C=C/O[C@@]2(C)Oc3c(C)c(O)c4c(O)c(c(/C=N/N5CCN(C)CC5)c(O)c4c3C2=O)NC(=O)/C(C)=C\C=C\[C@H](C)[C@H](O)[C@@H](C)[C@@H](O)[C@@H](C)[C@H](OC(C)=O)[C@@H]1C [RIFAMPIN]
- IC50 [1]: 1130 µM
- IC50 [2]: 233 µM
- IC50 [4]: 0.017 µM
- IC50 [3]: 0.012 µM

SMILES: CO[C@H]1/C=C/O[C@@]2(C)Oc3c(C)c(O)c4c(=O)c(c5oc6cccc(OCCCCN7CCN(C(=O)Cn8ccnc8)CC7)c6nc-5c4c3C2=O)NC(=O)/C(C)=C\C=C\[C@H](C)[C@H](O)[C@@H](C)[C@@H](O)[C@@H](C)[C@H](OC(C)=O)[C@@H]1C
- IC50 [1]: 1580 µM
- IC50 [2]: 41 µM
- IC50 [3]: 0.021 µM
